From ChEMBL document CHEMBL1121812, “Promotion of carbohydrate oxidation in the heart by some phenylglyoxylic acids” (1981) come the findings set out here.

Assay [1] deals with T1, Pyruvate dehydrogenase kinase (Rattus norvegicus) (UniProt Q63065+A6IPZ9+Q64536+O54937). The assay can be described thus: Tested for pyruvate oxidation in rat diaphragm, measured as % conversion of [14C]pyruvate to 14CO2 at 0.5 mM concentration of DCA (dichloroacetic acid). The format is functional, tissue-based. In outline: (§1)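 Rat diaphragm cut into four portions, each weighed and preincubated 1 h at 37 °C in Krebs-Ringer bicarbonate, pH 7.4, gassed O2/CO2 (18:1), alone (control) or with compound. Then 4 mM (final) 1- or 2-14C sodium pyruvate added, 1 h at 37 °C. Stopped with H2SO4; 14CO2 trapped in hyamine hydroxide, scintillation counted. Tissue-free blanks included. Reported as percent stimulation versus control.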

The target of assay [2] is T1, Pyruvate dehydrogenase kinase (Rattus norvegicus). The assay can be described thus: Percent Stimulation of pyruvate oxidation in rat diaphragm was measured at 2 mM concentration of DCA (dichloroacetic acid). The format is functional, tissue-based. The method in brief:
as §1

The target is the same in assay [3]. As to the kind of experiment: Pyruvate dehydrogenase active/ Pyruvate dehydrogenase total was measured by sc administering the DCA in rat at a dose of 1.2 mmol/kg. The format is functional, organism-based. In outline:
(§2)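 Hearts frozen in liquid N2, powdered, homogenized in ice-cold phosphate/EDTA/DTT/pyruvate medium. PDH active assayed directly; PDH total after 20 min at 30 °C with 5 mM MgCl2, 2.5 mM CaCl2. 14CO2 from 0.1 mM [1-14C]pyruvate with CoA, NAD, TPP at 30 °C; expressed as % PDH active/total; ≥3 rats/group.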

For assay [4] the target is unchanged. As to the kind of experiment: Tested for pyruvate oxidation in rat diaphragm, measured as % conversion of [14C]pyruvate to 14CO2 at 2 mM concentration. The format is functional, tissue-based. In outline:
as §1

Assay [5] shares this target. As to the kind of experiment: Pyruvate dehydrogenase activity in vivo was measured following subcutaneous administration of 1.2 mmol/kg. The format is functional, organism-based. The method in brief: as §2
The species entered for assay [6] is Rattus norvegicus. As to the kind of experiment: Percent stimulation of pyruvate oxidation in rat diaphragm by the compound was measured at 2 mM concentration. The assay is classed as functional. The method in brief: as §1
Assay [7] is filed under the species Rattus norvegicus. As to the kind of experiment: Percent Stimulation of pyruvate oxidation in Rat by the compound was measured at 2 mM concentration of DCA (dichloroacetic acid). The format is functional. In outline: as §1
The species entered for assay [8] is Rattus norvegicus. As to the kind of experiment: Percent Stimulation of pyruvate oxidation in Rat by the compound was measured at 0.5 mM concentration of DCA (dichloroacetic acid). The assay is classed as functional. In outline: as §1
Assay [9] has as its system pyruvate dehydrogenase (Rattus norvegicus). As to the kind of experiment: Tested for pyruvate oxidation in rat diaphragm, measured as % conversion of [14C]pyruvate to 14CO2 at 5 mM concentration.
Assay [10] is filed under the species Rattus norvegicus. As to the kind of experiment: Percent Stimulation of pyruvate oxidation in rat diaphragm by the compound was measured at 2 mM concentration. The assay is classed as functional. The method in brief:
as §1

Assay [11] deals with Rattus norvegicus. The assay can be described thus: Pyruvate dehydrogenase active/ Pyruvate dehydrogenase total was measured by sc administering the compound in rat at a dose of 1.2 mmol/kg. The format is functional. In outline: as §2
The species named for assay [12] is Rattus norvegicus. The assay can be described thus: Compound was tested in vitro for pyruvate oxidation in Rat, measured as % conversion of [14C]pyruvate to 14CO2 at 0.5 mM concentration of DCA (dichloroacetic acid). The assay is classed as functional. In outline:
as §1

Assay [13] deals with Pyruvate dehydrogenase complex (Rattus norvegicus). The assay can be described thus: Tested for pyruvate oxidation in rat diaphragm, measured as % conversion of [14C]pyruvate to 14CO2 at 2 mM concentration.
The species named for assay [14] is Rattus norvegicus. The assay can be described thus: (§3) Compound was tested in vitro for pyruvate oxidation in rat diaphragm, measured as % conversion of [14C]pyruvate to 14CO2 at 2 mM concentration of DCA (dichloroacetic acid). The format is functional. The method in brief: as §1
For assay [15], the species on record is Rattus norvegicus. Described as §3. The assay is classed as functional. In outline: as §1
The source holds these as a separate data set.

The test system of assay [16] is Rattus norvegicus. The assay can be described thus: Pyruvate dehydrogenase activity in vivo was measured following subcutaneous administration of 1.2 mmol/kg of the DCA in rat at a dose of 1.2 mmol/kg. The assay is classed as functional. In outline:
as §2

As to `Cc1cc(C(=O)C(=O)O)ccc1O`, the Stimulation in assay [1] was found to be 2%; in [2] it was 107%; in assay [4], 21%. The values for the PDH active/PDH total in assay [3] and in assay [5] were 89% and 31%, respectively.

For `N[C@H](C(=O)O)c1ccc(O)cc1` (stereo in doubt; L-25) [OXFENICINE], the Stimulation worked out at 136% in assay [6], 123% in assay [7] and 84% in assay [8].

Regarding `COc1ccc(C(N)C(=O)O)cc1` (stereo in doubt; L-27) [listing 1 of 2 here], the Stimulation in [9] came to 115%. Moreover, the PDH active/PDH total is 90% in assay [3] and 5% in [5].

On to `CSc1ccc(C(N)C(=O)O)cc1` (racemic), for which the Stimulation was 28% in assay [9], 132% in [2] and 65% in assay [10]. Also, the PDH active/PDH total came out at 76% in assay [3] and 20% in assay [5].

With `N[C@H](C(=O)O)c1ccc(O)cc1` (stereo in doubt; D-26), the PDH active/PDH total in assay [3] stood at 87%; in assay [5] it was 26%.

On to `Cc1ccc(C(N)C(=O)O)cc1` (stereo not given), for which the Stimulation in assay [1] was 24%; in [2] it was 95%; in assay [4], 36%.

Turning to `CN(C)c1ccc(C(=O)C(=O)O)cc1`, the Stimulation in assay [9] is 16%; in assay [1] it was 1%; in assay [2] it was 156%; in assay [10], -5%.

Turning to `NC(C(=O)O)c1ccccc1` (stereo not given), the Stimulation in [7] was determined as 90%. Besides, the “PDH active/PDH total” value in [11] is 13%.

For the molecule `COc1ccc(C(N)C(=O)O)cc1` (stereo in doubt; D-28) [listing 1 of 2 here], the Stimulation in assay [6] was found to be 17%; in [7] it was 108%.

As to `COc1ccc(C(N)C(=O)O)cc1` (stereo in doubt; D-28) [listing 2 of 2 here], the Stimulation in assay [9] is -14%. For the same molecule, the PDH active/PDH total in assay [3] worked out at 87%; in [5] it was 11%.

Take `C=CCc1cc(C(=O)C(=O)O)ccc1O`: the Stimulation in assay [1] amounted to 11%; in assay [2], 120%; in [4], 29%. Moreover, the figures for the PDH active/PDH total in [3] and in assay [5] were 90% and 11%, respectively.

With `O=C(O)C(=O)c1ccc(O)cc1`, the Stimulation was 63% in assay [1], 142% in [2] and 80% in assay [10]. Besides, the PDH active/PDH total stood at 96% in [3] and 12% in assay [5].

For `O=C(O)C(=O)c1ccc(CO)cc1`, the Stimulation in [1] worked out at 12%; in [2], 108%; in assay [4], 23%.

Regarding `CCSc1ccc(C(=O)C(=O)O)cc1`, the Stimulation in assay [1] was 164%; in assay [2] it was 158%; in [4], 231%. The PDH active/PDH total stood at 82% in assay [3] and 73% in assay [5].

In the case of `COc1ccc(C(N)C(=O)O)cc1` (stereo in doubt; L-27) [listing 2 of 2 here], the Stimulation is recorded as 79% in [12], 124% in [6] and 122% in assay [7].

Consider `N[C@H](C(=O)O)c1ccc(O)cc1` (stereo in doubt; D-26) [OXFENICINE], for which the Stimulation was determined as 26% in assay [6] and 130% in [7].

In the case of `CCCCSc1ccc(C(=O)C(=O)O)cc1`, the Stimulation came to 76% in assay [1], 200% in [2] and 113% in assay [4]. The results for the PDH active/PDH total in assay [3] and in assay [5] were 96% and 14%, respectively.

With `N[C@H](C(=O)O)c1ccc(O)cc1` (stereo in doubt; L-25), the PDH active/PDH total came to 87% in [3] and 82% in [5].

Take `COc1ccc(C(=O)C(=O)O)cc1`: the Stimulation in [1] is 62%; in [2] it was 161%; in assay [10], 132%; in [4], 132%. For the same molecule, the PDH active/PDH total in assay [3] stood at 97%; in assay [5], 49%.

With `O=C(O)C(=O)c1ccccc1`, the Stimulation in [1] stood at 42%; in assay [2], 219%; in assay [4], 85%. Moreover, the PDH active/PDH total in [3] is 87%; in [5] it was 38%.

As to `NC(C(=O)O)c1ccc(Cl)cc1` (stereo not given), the values for the Stimulation in assay [1], in [2] and in assay [4] were 43%, 99% and 102%, respectively. In addition, the figures for the PDH active/PDH total in [3] and in assay [5] were 90% and 43%, respectively.

Turning to `CCSc1ccc(C(N)C(=O)O)cc1` (racemic), the Stimulation in [9] amounted to 24%; in [2] it was 132%; in [10] it was 20%. Moreover, the PDH active/PDH total was 80% in assay [3] and 5% in [5].

As for `O=C(O)C(=O)c1cc(I)c(O)c(I)c1`, the Stimulation in assay [1] came to 5%; in [2], 120%; in [4], 85%. Further, the results for the PDH active/PDH total in assay [3] and in assay [5] were 87% and 12%, respectively.

`COc1ccccc1C(=O)C(=O)O`: the values for the Stimulation in [9], in assay [2] and in [10] were -2%, 163% and -10%, respectively.

As to `CSc1ccc(C(=O)C(=O)O)cc1`, the Stimulation was 154% in assay [9], 101% in assay [2] and 123% in assay [13]. The PDH active/PDH total came to 82% in assay [3] and 69% in assay [5].

As for `O=C(O)C(=O)c1ccc(Cl)cc1`, the Stimulation in assay [9] stood at 71%; in assay [14] it was 82%; in assay [15] it was 48%.

In the case of `NC(=O)c1ccc(C(=O)C(=O)O)cc1`, the Stimulation in assay [9] was 20%; in assay [2], 200%; in assay [10], 11%.

Consider `CCS(=O)(=O)Nc1ccc(C(=O)C(=O)O)cc1`, for which the Stimulation in [1] amounted to 16%; in assay [2], 100%; in assay [4], 22%.

As for `Cc1ccc(C(=O)C(=O)O)cc1`, the figures for the “PDH active/PDH total” value in assay [16] and in assay [5] were 97% and 50%, respectively. Besides, the Stimulation in assay [1] was determined as 20%; in [4], 43%; in [15], 100%.

Take `CC(C)Sc1ccc(C(=O)C(=O)O)cc1`: the Stimulation in [1] came to 26%; in [2], 200%; in assay [4] it was 162%. The PDH active/PDH total in [3] turned out to be 96%; in [5], 51%.
